In ChEMBL document CHEMBL1131011, “Pharmacophores incorporating numerous excluded volumes defined by X-ray crystallographic structure in three-dimensional database searching: application to the thyroid hormone receptor” (J Med Chem, 1998):

Target: T1, Thyroid hormone receptor alpha (Homo sapiens, UniProt P10827)
T1 sequence (P10827 whole entry): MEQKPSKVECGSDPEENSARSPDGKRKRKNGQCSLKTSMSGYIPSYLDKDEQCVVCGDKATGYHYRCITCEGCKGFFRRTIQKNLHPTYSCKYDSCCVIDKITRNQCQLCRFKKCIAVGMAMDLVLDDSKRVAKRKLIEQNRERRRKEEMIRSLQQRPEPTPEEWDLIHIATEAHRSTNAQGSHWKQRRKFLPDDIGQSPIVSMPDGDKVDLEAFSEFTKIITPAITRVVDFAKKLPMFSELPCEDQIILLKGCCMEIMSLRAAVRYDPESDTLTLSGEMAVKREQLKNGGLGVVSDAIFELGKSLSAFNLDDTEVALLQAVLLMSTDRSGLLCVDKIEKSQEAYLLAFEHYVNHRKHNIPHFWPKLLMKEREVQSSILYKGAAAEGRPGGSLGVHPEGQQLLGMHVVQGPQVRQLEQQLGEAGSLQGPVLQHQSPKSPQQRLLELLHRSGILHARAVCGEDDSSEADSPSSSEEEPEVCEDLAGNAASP
Assay: Inhibitory activity expressed as concentration required to inhibit the binding of [125I]T3 to human thyroid hormone-alpha; call rule not given here
Method in brief: (§1)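 hTHR from nuclear extracts of baculovirus-infected sf-9 cells, 20 pM final, with [125I]T3 at 200 pM final. Compounds serially diluted in DMSO. Buffer: 400 mM KCl, K phosphate, 1 mM MgCl2, 0.5 mM EDTA, 8.7% glycerol, 6 mM monothioglycerol, 0.5% reticulocyte lysate; 18–20 h, 4 °C. Bound and free separated on Sephadex G-25, gamma-counted. IC50 from competition curve, second of two titrations.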

IC50 [µM]	Structure (SMILES)
18.1	O=C(Nc1ccc(Cc2ccc(NC(=O)c3cccc([N+](=O)[O-])c3)cc2)cc1)c1cccc([N+](=O)[O-])c1
0.93	[NH-]C(c1cc(Cl)cc(Cl)c1)=[N+](N)S(=O)(=O)c1cc(Cl)c(Oc2ccc([N+](=O)[O-])cc2Cl)c(Cl)c1
39	N=C(c1ccccn1)N(N)S(=O)(=O)c1cc(Cl)c(Oc2ccc([N+](=O)[O-])cc2Cl)c(Cl)c1
69	Cn1c(Cc2nn(C)c(=O)c3ccccc23)ccc1SCC(=O)c1ccc(Cl)cc1Cl
1.8	N=C(CCl)N(N)S(=O)(=O)c1cc(Cl)c(Oc2ccc([N+](=O)[O-])cc2Cl)c(Cl)c1

Target: T1, Thyroid hormone receptor alpha
Assay: Inhibitory activity expressed as concentration required to inhibit the binding of [125I]T3 to human thyroid hormone-alpha; NA =Inactive
Method in brief: as §1

IC50	Structure (SMILES)
Not Active	N=C(c1ccc(Cl)cc1)N(N)S(=O)(=O)c1cc(Cl)c(Oc2ccc([N+](=O)[O-])cc2Cl)c(Cl)c1
Not Active	N=C(c1cccnc1)N(N)S(=O)(=O)c1cc(Cl)c(Oc2ccc([N+](=O)[O-])cc2Cl)c(Cl)c1
Not Active	N=C(c1ccc(Cl)cc1)N(N)S(=O)(=O)c1cc(Cl)c(Oc2ccc([N+](=O)[O-])cc2)c(Cl)c1
Not Active	Cn1c(Cc2nn(C)c(=O)c3ccccc23)ccc1SCc1ccc(Cl)cc1Cl
